These results are taken from ChEMBL document CHEMBL1156781, “The binding of synthetic retinoids to lipocalin beta-lactoglobulins” (J Med Chem, 2010).

Values after ≈ are worked out from the molar mass of the structure shown. Active and inactive are the calls of the source. No cut-off for these calls is given here.

Series [1] deals with T1, Beta-lactoglobulin (Bos taurus) (UniProt P02754).
T1 sequence (whole entry): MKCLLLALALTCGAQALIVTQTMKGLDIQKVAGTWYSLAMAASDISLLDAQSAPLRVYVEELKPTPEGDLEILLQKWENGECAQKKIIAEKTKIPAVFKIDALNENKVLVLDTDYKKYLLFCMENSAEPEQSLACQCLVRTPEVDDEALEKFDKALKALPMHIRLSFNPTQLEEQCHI
The experiment in a line: (§1) Binding affinity to bovine beta-lactoglobulins by fluorescence spectroscopy.

Series [2] is described as follows: Solubility assessed as lowest drug level in which detectable aggregates formed by dynamic light scattering method. The series is classed as physicochemical. The procedure, abridged: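 Retinoid dilutions in PBS measured by dynamic light scattering. The critical concentration is the lowest level giving DLS-detectable aggregates. Concentrations ran up to 200 μM.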

The test system of series [3] is Rangifer tarandus. The experiment in a line: (§2) Binding affinity to reindeer beta-lactoglobulin by fluorescence spectroscopy.
Series [4] has as its target T1, Beta-lactoglobulin (Bos taurus). Put plainly: Binding affinity to bovine beta-lactoglobulins at 100 uM by ultrafiltration/HPLC method. The procedure, abridged:
(§3)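 Ultrafiltration sampling with HPLC analysis. Ligand at 100 μM was allowed to interact with βLG at 50 μM, and the fraction of ligand found in the retentate was quantified as a percentage.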

The nature of series [5]: Solubility assessed as aggregate formation at >= pH 5 by dynamic light scattering method. The format is physicochemical. The following applies: buffer. The procedure, abridged: (§4)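 Retinoids diluted in acid buffer spanning pH 2.0 to 7.0 and examined by dynamic light scattering for aggregate signal.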
Series [6] is described as follows: Solubility in PBS assessed as aggregate diameter size at 200 uM by dynamic light scattering method.
The subject of series [7] is Rangifer tarandus. The experiment in a line: Binding affinity to reindeer beta-lactoglobulin at 100 uM by ultrafiltration/HPLC method. The method in brief: as §3
Series [8] has as its target T1, Beta-lactoglobulin (Bos taurus). Put plainly: Binding affinity to bovine beta-lactoglobulins assessed as aggregate diameter size formed at 200 uM by dynamic light scattering method. The method in brief:
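Retinoid at 200 μM diluted in PBS and measured by dynamic light scattering as mean intensity and particle diameter (kCps/nm). Bovine βLG was then added to the cuvette at 50 μM, and a second run followed a 30 min stabilization phase.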

Series [9] is described as follows: Solubility assessed as aggregate formation at <= pH 4 by dynamic light scattering method. The format is physicochemical. The following applies: buffer. The method in brief: as §4
In series [10] the target is T2, Beta-lactoglobulin (Bos taurus, UniProt P02754).
T2 sequence (P02754 whole entry): T1 sequence (whole entry)
The series is described as §1.

The nature of series [11]: as §2. Details: species or system Rangifer tarandus.

Turning to `CC1=C(/C=C/C(C)=C/C=C/C(C)=C/C(=O)Nc2ccc(O)cc2)C(C)(C)CCC1` [FENRETINIDE], the outcome in [1], in series [3], in series [4] and in series [7] was Active. Further, the solubility (commonly the concentration that dissolves in the medium under given conditions) is 100 µM (≈ 39.2 µg/mL) in series [2] and “Insoluble” in series [5]. Also, the values for the Activity in series [6] and in series [8] were 818.1 nm and 424 nm, respectively.

For `CC1=C(/C=C/c2ccc(/C=C/C(=O)O)cc2)C(C)(C)CCC1`, the solubility result in series [9] is “Insoluble”; in series [2], 100 µM (≈ 29.6 µg/mL). For the same compound, the dissociation constant (Kd) (commonly the free concentration of one partner at which half of the binding sites on the other are occupied at equilibrium, for simple one-to-one binding) in [10] is 0.153 µM; in series [11] it was 0.107 µM. Also, the Activity in series [4] worked out at 29.1%; in [6] it was 668.7 nm; in series [7], 18.8%; in series [8] it was 188 nm.

For the compound `C/C(=C\c1ccc(C(=O)O)cc1)c1ccc2c(c1)C(C)(C)CCC2(C)C`, the result in [1], in series [3], in series [4] and in series [7] was Active. For the same compound, the solubility in series [2] was 50 µM (≈ 17.4 µg/mL); in [5], “Insoluble”. For the same compound, the figures for the Activity in [6] and in series [8] were 848.5 nm and 243 nm, respectively.

As to `CC1=C(/C=C/C(C)=C/C=C/C(C)=C/CO)C(C)(C)CCC1` [RETINOL], the solubility entry in [9] is listed as “Insoluble”. For the same compound, the Kd in [11] was 0.2 µM. In addition, the Activity was 7.9% in series [4], 972.2 nm in series [6], 7.6% in series [7] and 129 nm in [8].

For the compound `COC(=O)/C=C/c1ccc(/C=C/C2=C(C)CCCC2(C)C)cc1`, the result in series [1] was Active. Also, the Activity was 7% in [4], 791.6 nm in series [6], 11% in series [7] and 276 nm in [8]. For the same compound, in series [5], the solubility result is “Insoluble”.
